We go through six compounds from PMC8494022 (Chemical Science, 2021).

As a reminder, the IC50 is the concentration at which inhibition is half-maximal.

Data set [1] is described as follows: Reduction kinetics with ascorbic acid by NMR. It counts as physicochemical. As to conditions: 100 μM, ascorbic acid 10 eq., cell-free, pD 7.4, 37°C.
For data set [2] the following is noted: cited from earlier work.
The subject of data set [3] is CT26 cells. The data set can be described thus: Cellular uptake of FITC-labeled albumin with endocytosis inhibitors. It counts as cell-based, murine (Balb/c). As to conditions: 1 h inhibitor pretreatment, uptake after 3 h.
The test system of data set [4] is CT26 cells. In words: Cytotoxicity, MTT-based cell viability assay. The arrangement: species or system murine (Balb/c). In a few lines: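 MTT-based viability of CT26 cells after 72 h drug exposure, alone or with 100 μM ascorbic acid co-treatment. Values are means ± SD of one representative experiment run in triplicates.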
The test system of data set [5] is CT26 cells. In words: Cellular platinum uptake determined by ICP-MS. The format is cell-based, murine (Balb/c). As to conditions: MβCD, CHP, EIPA 1 h pretreatment, uptake after 3 h.
In data set [6] the test system is CT26 tumors. The data set can be described thus: Histological evaluation of treated tumors. The format is in vivo, Balb/c mice. As to conditions: tumors day 12, H&E-stained. Summed up:
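CT26-bearing BALB/c mice dosed i.v. twice weekly for two weeks, equimolar to 9 mg kg−1 oxaliplatin. Tumors were collected on day 12, 24 h after the last dose. Apoptotic and mitotic cells were counted in H&E sections. Percentages of cleaved caspase-3-positive and Ki-67-positive cells were scored by image analysis. One-way ANOVA with Dunnett's test.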

Data set [7] in a line: Pharmacokinetic of single dose in serum. The format is in vivo, Balb/c mice. Summed up: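 Naive BALB/c mice (n = 4 per group) received a single i.v. dose equimolar to 9 mg kg−1 oxaliplatin. Serum was sampled between 0.08 h and 336 h, and serum versus blood clot was compared at 24 h. Platinum was quantified by ICP-MS and used for concentration–time curves, AUC and terminal elimination half-life.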

The test system of data set [8] is CT26 tumors. In words: Allograft anticancer activity experiments. It counts as in vivo. Particulars: CT26-bearing BALB/c mice. In a few lines: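 CT26 allografts in immune-competent BALB/c mice; test compounds and oxaliplatin given i.v. twice weekly for two weeks at doses equimolar to 9 mg kg−1 oxaliplatin. Body weight was followed. Tumor growth is reported as mean ± SEM and compared by two-way ANOVA. Overall survival was plotted as Kaplan–Meier curves and compared by log-rank test with Mantel–Cox posttest.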

As to `CC(=O)[O][Pt]([NH2])([Cl])([Cl])([NH]C1CCCCC1)[O]C(C)=O` [Satraplatin, satraplatin], in data set [1], the “time to complete reduction” value is recorded as less than 24 h.
For `COc1cccc2c1C(=O)c1c(O)c3c(c(O)c1C2=O)C[C@@](O)(/C(CO)=N/NC(=O)CCCCCN1C(=O)C=CC1=O)C[C@@H]3O[C@H]1C[C@H](N)[C@H](O)[C@H](C)O1` [aldoxorubicin], the “in vivo elimination half-life” value in data set [2] is on record as 2.3 h. For the same compound, in data set [2] (no further increase during the next 24 h), the “time at which tumor accumulation reached a plateau” value was 2 h.
methyl-β-cyclodextrin [MßCD]: in data set [3], the “impact on uptake of FITC-labeled albumin” value is given as “significantly reduced”.
As to `COc1cccc2c1C(=O)c1c(O)c3c(c(O)c1C2=O)C[C@@](O)(C(=O)CO)C[C@@H]3O[C@H]1C[C@H](N)[C@H](O)[C@H](C)O1` [doxorubicin], in data set [2] (15 min after i.v. injection), the “concentration in blood, share of the initial amount” value is listed as “less than 2%”. For the same compound, the “in vivo elimination half-life” value in data set [2] is on record as “in the order of minutes”.
Consider `CCN(c1nc(N)c(C(=O)NC(=N)N)nc1Cl)C(C)C` [EIPA, 5-(N-ethyl-N-isopropyl)amiloride], for which the “impact on uptake of FITC-labeled albumin” value in data set [3] is “had no impact on albumin uptake”.
Turning to `O=C1[O][Pt]2([NH][C@@H]3CCCC[C@H]3[NH]2)[O]C1=O` [oxaliplatin], the “impact of ascorbic acid co-treatment on activity (cell viability)” value in data set [4] (100 μM AA, 72 h) is given as “no relevant impact”. This compound came in with an IC50 in data set [4] (after 72 h) of roughly 3.5 µM. Besides, the “impact of endocytosis inhibitors on cellular drug uptake” value in data set [5] was “neither accumulation of oxaliplatin nor KP2157 were affected by endocytosis inhibition”. Moreover, in data set [6], the “change of mitotic cells” value is given as “significant increase of mitotic cells”. The “serum concentration at first sampling time point relative to KP2156” value in data set [7] (5 min, equimolar application) is on record as “drastically lower than for KP2156”. In data set [7] (single i.v. dose), the “total clearance relative to KP2156” value was “at least one order of magnitude higher than that of KP2156”. Also, the “terminal elimination half-life (t ½)” value in data set [7] (single i.v. dose equimolar to 9 mg kg−1 oxaliplatin) stood at 32.5 h. In addition, the “impact on tumor growth” value in data set [8] (i.v. twice a week for two weeks, equimolar to 9 mg kg−1 oxaliplatin) is listed as “significant activity”. The “day at which treated tumors progressed again” value in data set [8] (same scheme) was roughly 15 days.
